ARFGAP1 inhibitor = rat ARFGAP1 inhibition; Q62848; Arfgap1-stimulated ARF1 GTP hydrolysis, GDP FP detection; inhibition, % at 16.5 µM; 360,000 compounds, 0.26% hits;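 active = inhibition above a per-plate limit, mean inhibition of low control wells plus 3 SD, cut at about 25% in these data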
Target sequence (Q62848 1-136 limits assumed): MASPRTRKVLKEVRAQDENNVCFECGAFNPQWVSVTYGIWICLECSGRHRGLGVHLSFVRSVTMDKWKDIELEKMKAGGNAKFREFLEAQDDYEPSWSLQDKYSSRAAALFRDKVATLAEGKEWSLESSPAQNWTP
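System: truncated rat Arfgap1 GAP domain / Medium: HEPES-based buffer, pH 7.5 / Also added: N-terminally truncated human ARF1-GTP substrate / Incubation: enzyme reaction 120 min at 25 °C after 20 min preincubation / Measured by: FP of antibody-bound GDP Alexa 633 tracer, ex 620/em 688 nm / Replicates: singlicate, each compound tested once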
PLCg1 inh = blocks human PLC-gamma1 enzyme activity; P19174; purified PLC-gamma1, fluorogenic substrate, fluorescence; inhibition, % at 12.2 µM; 370,000 compounds, 0.84% hits; AID 720700; in the data active = inhibition above about 9.5%
ASAP1 GAP inh = ASAP1 ArfGAP inhibition; 360,000 compounds, 0.19% hits; ASAP1-stimulated ARF1 GTP hydrolysis, GDP FP detection; Q9ULH1; AID 624377; inhibition, % at 16.5 µM; in the data active = inhibition above about 25%
Target sequence (Q9ULH1 325-724 limits assumed): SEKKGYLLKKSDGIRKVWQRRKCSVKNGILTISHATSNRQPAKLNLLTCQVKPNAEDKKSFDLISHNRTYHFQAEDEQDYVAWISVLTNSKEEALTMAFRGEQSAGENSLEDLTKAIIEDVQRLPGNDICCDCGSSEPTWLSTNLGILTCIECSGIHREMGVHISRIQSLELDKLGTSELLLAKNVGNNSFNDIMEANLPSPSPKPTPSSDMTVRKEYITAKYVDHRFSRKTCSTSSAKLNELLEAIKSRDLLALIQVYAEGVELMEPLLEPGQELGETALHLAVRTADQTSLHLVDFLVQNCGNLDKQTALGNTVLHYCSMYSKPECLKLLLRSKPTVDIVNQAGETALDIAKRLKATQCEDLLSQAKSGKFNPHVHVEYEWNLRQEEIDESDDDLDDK
HGIII-sPLA2 inh = Blocks human group III sPLA2 activity; Q9NZ20; QFRET BODIPY PC-A2 liposome hydrolysis, fluorescence; inhibition, % at 12.2 µM; 370,000 compounds, 0.56% hits; AID 743126;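 active = inhibition above mean plus 3 SD of compounds lying within the high and low control bounds, cut at about 19% in these data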
PLC-beta3 inh = PLC-beta3 (human) inhibition, primary screen; 370,000 compounds, 0.18% hits; AID 720704; Purified PLC-beta3, fluorogenic substrate, fluorescence; Q01970; inhibition, % at 12.2 µM
PLCgamma1 ctr = PLC-gamma1 inhibition, counter-screen for PLC-beta3 hits; shares compounds with PLCg1 inh; purified PLC-gamma1, fluorogenic substrate, fluorescence; inhibition, % at 12.3 µM; 3,300 compounds, 3.1% hits; in the data active = inhibition above about 9.5%
PLCbeta3 conf = human PLC-beta3 inhibition, confirmation; shares compounds with PLCg1 inh; purified PLC-beta3, fluorogenic substrate fluorescence; 3,300 compounds, 1% hits; inhibition, % at 12.3 µM; AID 743261
Of the large screens only hits and unclear results are named; the others gave an inactive call (follow-up assays come after a bar, where shown). Shown are actives, neighbours in structure and some others; about 1.9% of the full set was active somewhere. Cut-off read from the data, not from the text of the source, unless noted: active = inhibition above about 11%; inactive = the rest.

CC(C)Oc1ccc(CC2CC(=O)NC2=O)cc1 (stereo not given)	none
O=C(Nc1ccccc1)c1cccc2c(-c3cccnc3)coc12	none
COC(=O)c1ccc(OCCOc2ccccc2)cc1	PLCg1 inh 11 | PLCgamma1 ctr inactive | PLCbeta3 conf inactive
CCN=c1scc(-c2ccco2)n1/N=C/c1ccc(O)cc1	none
Cc1ccc(-n2nc3c(=O)n(CCCC(=O)NCc4ccccc4C)nc(C)c3c2C)cc1	PLCg1 inh 14 | PLCgamma1 ctr inactive | PLCbeta3 conf inactive
Nc1nc(-c2ccco2)nn1C(=O)c1ccc(Cl)cc1	PLCg1 inh 9.8 | PLCgamma1 ctr inactive | PLCbeta3 conf inactive
Cc1ccc2c(c1)c1c(n2CC(O)CN2CCCCC2C)CCCC1 (stereo not given)	none
C[C@@H]1ON(C)[C@H]2C[C@H]3c4[nH]c5cccc(-c6ccccc6F)c5c4CCN3C(=O)[C@@H]12	none
Cc1ccc(SCc2cc(=O)[nH]c(Nc3nc(C)c4cccc(C)c4n3)n2)cc1	PLCg1 inh 13 | PLCgamma1 ctr inactive | PLCbeta3 conf inactive
Clc1ccccc1-c1nnc2sc(C3COc4ccccc4O3)nn12 (stereo not given)	PLCg1 inh 11 | PLCgamma1 ctr inactive | PLCbeta3 conf inactive
COc1ccc(Cn2cc(F)c(=O)n(CCC(C)C)c2=O)cc1[N+](=O)[O-]	PLCg1 inh 13.0 | PLCgamma1 ctr inactive | PLCbeta3 conf inactive
COc1ccc([C@@H]2[C@@H]3C(=O)N(C(C)(C)C)C(=O)[C@@H]3[C@]3(Cc4ccccc4)C(=O)N(c4cccc(Cl)c4)C(=O)N23)cc1	PLCg1 inh 9.6 | PLCgamma1 ctr inactive | PLCbeta3 conf inactive
c1ccc(N2CCN(c3ncnc4scc(-c5cccs5)c34)CC2)cc1	PLCg1 inh 11 | PLCgamma1 ctr inactive | PLCbeta3 conf inactive
C=CC[C@@]1(c2ccc(Br)cc2OC)Oc2ccccc2-c2nccnc21	none (no result: ARFGAP1 inhibitor, ASAP1 GAP inh)
O=C(NCc1cccs1)NC1CCCCC1	PLCg1 inh 9.8 | PLCgamma1 ctr inactive | PLCbeta3 conf inactive
COCC(C)n1c(SCC(=O)NC(=O)NCc2ccccc2)nc2ccccc2c1=O (stereo not given)	PLCg1 inh 10 | PLCgamma1 ctr inactive | PLCbeta3 conf inactive
C=C1CC2C=C(NC(C)=O)CC(C1)C2 (stereo not given)	PLCg1 inh 12 | PLCgamma1 ctr inactive | PLCbeta3 conf inactive
Cc1nc(N)nc(N)c1-c1ccc(Cl)c(Cl)c1	none
CN(C)S(=O)(=O)c1ccc2nc(COCc3nc4ccc(S(=O)(=O)N(C)C)cc4[nH]3)[nH]c2c1	none (no result: ARFGAP1 inhibitor, ASAP1 GAP inh)
CCN1CCCCC(NC(=O)c2cc(OC)c(OC)c(OC)c2)C1=O (stereo not given)	none (no result: ARFGAP1 inhibitor, ASAP1 GAP inh)
CCC(C)(C(=O)NC1CCCC1)N(Cc1cccs1)C(=O)c1ccccn1 (stereo not given)	PLCg1 inh 10 | PLCgamma1 ctr inactive | PLCbeta3 conf inactive
CSc1ccccc1NC(=O)CN(C)C(=O)/C=C/c1ccccc1	PLCg1 inh 10.1 | PLCgamma1 ctr inactive | PLCbeta3 conf inactive
CCC(C)Nc1nc(C)nc2c1nnn2Cc1ccccc1 (stereo not given)	none (no result: ARFGAP1 inhibitor, ASAP1 GAP inh)
COc1ccc(CNC(=O)CCn2c(C)csc2=O)cc1	PLCg1 inh 11.5 | PLCgamma1 ctr inactive | PLCbeta3 conf inactive
O=C(NC(=S)NCc1ccccc1)c1cccs1	none
CC(=O)NS(=O)(=O)c1ccc(N=NN2CCOCC2)cc1	PLCg1 inh 9.8, PLC-beta3 inh 11.5 | PLCgamma1 ctr inactive | PLCbeta3 conf inactive
Cc1nc2ccc(S(=O)(=O)Nc3cccc(-c4nc5cccnc5s4)c3)cc2s1	none
O=C(CC1SC(=Nc2ccccc2)N(CCc2c[nH]c3ccccc23)C1=O)Nc1ccccc1F (stereo not given)	PLC-beta3 inh 13.4 | PLCgamma1 ctr inactive | PLCbeta3 conf inactive
CCn1cc(CN2CCC(n3nccc3NC(=O)CCOc3ccccc3)CC2)cn1	PLCg1 inh 13.4 | PLCgamma1 ctr inactive | PLCbeta3 conf inactive
COc1ccc(S(=O)(=O)NN(C)C)cc1N(C)S(=O)(=O)c1ccc(Cl)cc1	none
CC(=O)Nc1ccc(NC(=O)c2ccc(N(Cc3ccccc3C)S(C)(=O)=O)cc2)cc1	PLCg1 inh 14.0 | PLCgamma1 ctr inactive | PLCbeta3 conf inactive
Nc1cc(=O)[nH]c(SCC(=O)NC2CCCCCCC2)n1	PLCg1 inh 9.6 | PLCgamma1 ctr inactive | PLCbeta3 conf inactive
Cc1ccc(Cn2nnc3c2-c2ccccc2S(=O)(=O)N(C2CC2)C3)cc1	none (no result: ARFGAP1 inhibitor, ASAP1 GAP inh)
O=C(NCC(c1ccccc1)c1ccccc1)[C@H](Cc1ccccc1)NC1(C(=O)NC2CCCCC2)CCCC1	none (no result: ARFGAP1 inhibitor, ASAP1 GAP inh)
COC(=O)c1ccc(OCCOc2ccccc2C)cc1	none
CCn1c(=O)n(CC(=O)N2CCOCC2)c(=O)c2ccccc21	none (no result: ARFGAP1 inhibitor, ASAP1 GAP inh)
CCOC(=O)c1cnc2ccc(Br)cc2c1NCC(C)O (stereo not given)	PLCg1 inh 12 | PLCgamma1 ctr inactive | PLCbeta3 conf inactive
CCOCCn1c(C(C)O)nc2ccccc21 (stereo not given)	PLCg1 inh 10.4 | PLCgamma1 ctr inactive | PLCbeta3 conf inactive
COc1ccccc1C/C(N)=N/O	PLC-beta3 inh 11.3 | PLCgamma1 ctr inactive | PLCbeta3 conf inactive
CC(=O)c1ccccc1OC(=O)CCN1C(=O)C2C3C=CC(C4CC34)C2C1=O (stereo not given)	PLCg1 inh 10.3 | PLCgamma1 ctr inactive | PLCbeta3 conf inactive
Cc1nc(NC2CCCC2)c2nnn(Cc3ccccc3)c2n1	none (no result: ARFGAP1 inhibitor, ASAP1 GAP inh)
Cc1n[nH]c(=S)n1-c1cccc(Cl)c1	none
CN(c1ccccc1C(=O)Nc1cccc([N+](=O)[O-])c1)S(C)(=O)=O	PLCg1 inh 9.9 | PLCgamma1 ctr inactive | PLCbeta3 conf inactive
Cc1cccc(N2CCN(C(=O)C3CCC(CNS(=O)(=O)c4cccs4)CC3)CC2)c1C (stereo not given)	none
CCC(=O)Nc1ccc(C(=O)NNC(=O)COc2cc(C)ccc2C)cc1	PLC-beta3 inh 12 | PLCgamma1 ctr inactive | PLCbeta3 conf inactive
COc1cc2c3nnc(-c4ccc(F)cc4)c-3cn(Cc3ccc(F)cc3)c2cc1OC	none
Cc1ccc(OCC(=O)NNC(=O)c2ccc(NC(=O)C3CC3)cc2)c(C)c1	none
